The source made the active and inactive calls. The calls are words filed in the database; no cut-off is given here.
How the values were obtained:
[1] = test system: MIA PaCa-2; test: Downregulation of Sp3 gene expression in human MIAPaCa2 cells at IC50 to 5 times IC50 after 4 hrs by Bru-seq analysis; assay type: functional, cell-based
[2] = test system: MIA PaCa-2; test: Inhibition of mtDNA transcription from HSP2 promoter in human MIAPaCa2 cells at 5 times IC50 after 4 hrs by Bru-seq analysis; assay type: functional, cell-based
How it was run: (§1)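 Nascent RNA sequencing (Bru-seq): 4×10^6 MIA PaCa-2 cells seeded in 10 cm dishes, treated next day for 4 h with drug or DMSO. Bromouridine (2 mM final) added for the last 30 min. Total RNA taken in TRIZOL; labeled RNA immunocaptured, converted to cDNA libraries and deep sequenced. Signal compared with DMSO-treated cells.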

[3] = test system: Mus musculus; test: Toxicity in NOD/SCID mouse xenografted with human MIAPaCa2 cells assessed as body weight loss at 5 mg/kg, ip administered 5 times a week until day 44 followed by dose escalation up to 20 mg/kg until day 67; assay type: organism-based; conditions: in vivo
How it was run: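 After a 44-day course (ip, five days on/two off, in 5% DMSO/60% propylene glycol/35% saline), two mice per group stayed on study and dose was gradually raised from 5 to 20 mg/kg until day 67 in MIA PaCa-2 flank xenografts in NOD/SCID mice. Body weight monitored; mean ± SEM.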

[4] = test system: Mus musculus; test: Toxicity in NOD/SCID mouse xenografted with human MIAPaCa2 cells assessed as microscopic changes in liver at 5 mg/kg, ip administered 5 times a week until day 44 by hematoxylin and eosin staining-based inverted microscopic method; assay type: organism-based; conditions: in vivo
How it was run: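 Necropsy after the 44-day ip course in MIA PaCa-2 xenograft-bearing NOD/SCID mice: heart, kidney, liver, lung, spleen and pancreas fixed in 10% neutral buffered formalin, paraffin-embedded, sectioned and stained with hematoxylin and eosin. Sections examined by inverted microscope at 20X, compared with vehicle-treated animals.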

[5] = test system: MIA PaCa-2; test: Induction of unfolded protein response in human MIAPaCa2 cells assessed as upregulation of GRP78 expression at 2 uM by Western blot analysis; assay type: functional, cell-based; conditions: TDE = time-dependent effect
How it was run: (§2)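 Immunoblotting. Cells (4×10^5) in 60 mm dishes were treated, lysed 30 min at 4°C and quantified by BCA. 40 μg protein was run on SDS-PAGE and transferred to PVDF. Primary antibodies (1:1000) incubated overnight at 4°C, then Dylight 800 secondary, with fluorescent scanning. Bands were normalized to GAPDH or actin loading controls. Mean ± SD, three independent experiments, Student's t-test.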

[6] = Selectivity index, ratio of IC50 for HPDEC to IC50 for human MIAPaCa2 cells
How it was run: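 The measurement is MTT cytotoxicity (72 h) in HPV16-E6E7-immortalized HPDE cells and in MIA PaCa-2 cells, both grown in RPMI1640 with 10% FBS. Cells were seeded at 3000–8000/well and attached overnight, then treated with serial dilutions (30 nM–10 μM for most lines). MTT (300 μg/mL final) was added for 3 h at 37°C, formazan was dissolved in DMSO and A570 was read. IC50s are mean ± SD of three experiments; the index is their ratio.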

[7] = test system: MIA PaCa-2; test: Induction of reactive oxygen species generation in human MIAPaCa2 cells assessed as upregulation of NQO1 gene expression after 4 hrs by Bru-seq analysis; assay type: functional, cell-based
[8] = test system: MIA PaCa-2; test: Inhibition of mtDNA transcription from HSP1 promoter in human MIAPaCa2 cells at 5 times IC50 after 4 hrs by Bru-seq analysis; assay type: functional, cell-based; how it was run: as §1
[9] = test system: Mus musculus; test: Toxicity in NOD/SCID mouse xenografted with human MIAPaCa2 cells assessed as body weight loss at 5 mg/kg, ip administered 5 times a week until day 44; assay type: organism-based; conditions: in vivo
How it was run: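 Subcutaneous flank MIA PaCa-2 xenografts (2.0×10^6 cells) in 6-week NOD/SCID mice, randomized at 65 mm3 (n=5/group: vehicle or drug). Dosed ip in 5% DMSO/60% propylene glycol/35% saline, five days on/two off, to day 44. Body weight tracked and mice watched for weakness, weight loss or lethargy; mean ± SEM.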

[10] = test system: MIA PaCa-2; test: Cytotoxicity against human MIAPaCa2 cells assessed as decrease in cell proliferation after 72 hrs by MTT assay; assay type: functional, cell-based
How it was run: (§3)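 MTT assay. Cells (3000–8000/well) attached overnight in RPMI1640 with 10% FBS; the GR line was kept with 200 nM gemcitabine. Serial dilutions (30 nM–10 μM for most lines) were applied for 72 h. MTT was added at a final 300 μg/mL for 3 h at 37°C, formazan was dissolved in DMSO and A570 read. Inhibition = (1 − OD treated/OD control) × 100. IC50 given as mean ± SD, three independent experiments.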

[11] = test system: MIA PaCa-2; test: Induction of reactive oxygen species generation in human MIAPaCa2 cells assessed as upregulation of HO-1 expression at 2 uM after 4 to 24 hrs by Western blot analysis; assay type: functional, cell-based; how it was run: as §2
[12] = test system: MIA PaCa-2; test: Downregulation of Sp4 gene expression in human MIAPaCa2 cells at IC50 to 5 times IC50 after 4 hrs by Bru-seq analysis; assay type: functional, cell-based
[13] = test system: PANC-1; test: Cytotoxicity against human PANC1 cells assessed as decrease in cell proliferation after 72 hrs by MTT assay; assay type: functional, cell-based; conditions: PANC-1, 72 h; how it was run: as §3
[14] = test system: MIA PaCa-2; test: Downregulation of Sp1 gene expression in human MIAPaCa2 cells at IC50 to 5 times IC50 after 4 hrs by Bru-seq analysis; assay type: functional, cell-based
[15] = test system: MIA PaCa-2; test: Induction of unfolded protein response in human MIAPaCa2 cells assessed as upregulation of HSPA5 gene expression after 4 hrs by Bru-seq analysis; assay type: functional, cell-based; how it was run: as §1
[16] = test system: Mus musculus; test: Induction of reactive oxygen species generation in tumor of NOD/SCID mouse xenografted with MIAPaCa2 cells assessed as upregulation of HO-1 expression at 5 mg/kg, ip administered 5 times a week until day 44 by Western blot method; assay type: functional, organism-based
[17] = test system: MIA PaCa-2; test: Inhibition of mtDNA transcription from LSP promoter in human MIAPaCa2 cells at 5 times IC50 after 4 hrs by Bru-seq analysis; assay type: functional, cell-based; how it was run: as §1
[18] = test system: MIA PaCa-2; test: Antiproliferative activity against human MIAPaCa2 cells xenografted in NOD/SCID mouse at 5 mg/kg, ip administered 5 times a week until day 44 by ki67 staining-based assay; assay type: functional, organism-based
[19] = test system: MIA PaCa-2; test: Antitumor activity against human MIAPaCa2 cells xenografted in NOD/SCID mouse assessed as tumor volume at 5 mg/kg, ip administered 5 times a week for 48 days (reference value: 1503 +/- 189 mm'3); assay type: functional
How it was run: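 MIA PaCa-2 subcutaneous xenografts in NOD/SCID mice, randomized at 75 mm3. Test agent was given at 5 mg/kg five times a week. Gemcitabine was given at 15 mg/kg either once weekly for 48 days or twice weekly for 15 days. Groups were n=3–4. Tumor volume was measured by caliper, given as mean ± SEM, and compared by unpaired t test.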

[20] = test system: MIA PaCa-2; test: Induction of reactive oxygen species generation in human MIAPaCa2 cells assessed as upregulation of NQO1 expression at 2 uM after 4 to 24 hrs by Western blot analysis; assay type: functional, cell-based; how it was run: as §2

**Q.** What does the source list for `O=C1C(Nc2ccc(-c3ccccc3)cc2)=CC(=O)c2ncncc21`?
**A.** Activity [1]: inactive; inhibition [2]: Active; Activity [3]: Non-Toxic; Activity [4]: Non-Toxic; Activity [5]: Tde; Ratio IC50 [6]: 3; Activity [7]: Dose-dependent effect; inhibition [8]: inactive; Activity [9]: Non-Toxic; Activity [10]: Dose-dependent effect; IC50 ([10]; MIA PaCa-2, 72 h): 0.9 µM; Activity [11]: Active; Activity [12]: inactive; IC50 [13]: 0.4 µM; Activity [14]: inactive; Activity [15]: Dose-dependent effect; Activity [16]: Active; inhibition [17]: Active; Activity [18]: Active; Activity [19]: 248 mm3; Activity [20]: inactive
